From PubChem
Rows were chosen to be rich in hits. Some 4.2% of all compounds tested hit in one or more screens of this group.
Cl transport mod – KCC2 cotransporter modulators, thallium flux, primary screen, cell-based, HEK293 KCC2, FluoZin-2 fluorescence, MLSMR; 190,000 compounds, 2.2% hits; Solute carrier family 12 member 5 (Homo sapiens), Q9H2X9; AID 1456, 2008; B-score of Tl+ flux slope (higher = more flux/activation; lower = inhibition) at 10 µM; KCC2 cells, thallium flux FluoZin-2 fluorescence;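 active means thallium flux slope and its plate-corrected score both differing from the plate sample mean at a set confidence after two filtering rounds, in either direction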;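 further: slope of fluorescence scaled to starting intensity during 10 to 20 s after thallium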
Target sequence (Q9H2X9 whole entry, looked up): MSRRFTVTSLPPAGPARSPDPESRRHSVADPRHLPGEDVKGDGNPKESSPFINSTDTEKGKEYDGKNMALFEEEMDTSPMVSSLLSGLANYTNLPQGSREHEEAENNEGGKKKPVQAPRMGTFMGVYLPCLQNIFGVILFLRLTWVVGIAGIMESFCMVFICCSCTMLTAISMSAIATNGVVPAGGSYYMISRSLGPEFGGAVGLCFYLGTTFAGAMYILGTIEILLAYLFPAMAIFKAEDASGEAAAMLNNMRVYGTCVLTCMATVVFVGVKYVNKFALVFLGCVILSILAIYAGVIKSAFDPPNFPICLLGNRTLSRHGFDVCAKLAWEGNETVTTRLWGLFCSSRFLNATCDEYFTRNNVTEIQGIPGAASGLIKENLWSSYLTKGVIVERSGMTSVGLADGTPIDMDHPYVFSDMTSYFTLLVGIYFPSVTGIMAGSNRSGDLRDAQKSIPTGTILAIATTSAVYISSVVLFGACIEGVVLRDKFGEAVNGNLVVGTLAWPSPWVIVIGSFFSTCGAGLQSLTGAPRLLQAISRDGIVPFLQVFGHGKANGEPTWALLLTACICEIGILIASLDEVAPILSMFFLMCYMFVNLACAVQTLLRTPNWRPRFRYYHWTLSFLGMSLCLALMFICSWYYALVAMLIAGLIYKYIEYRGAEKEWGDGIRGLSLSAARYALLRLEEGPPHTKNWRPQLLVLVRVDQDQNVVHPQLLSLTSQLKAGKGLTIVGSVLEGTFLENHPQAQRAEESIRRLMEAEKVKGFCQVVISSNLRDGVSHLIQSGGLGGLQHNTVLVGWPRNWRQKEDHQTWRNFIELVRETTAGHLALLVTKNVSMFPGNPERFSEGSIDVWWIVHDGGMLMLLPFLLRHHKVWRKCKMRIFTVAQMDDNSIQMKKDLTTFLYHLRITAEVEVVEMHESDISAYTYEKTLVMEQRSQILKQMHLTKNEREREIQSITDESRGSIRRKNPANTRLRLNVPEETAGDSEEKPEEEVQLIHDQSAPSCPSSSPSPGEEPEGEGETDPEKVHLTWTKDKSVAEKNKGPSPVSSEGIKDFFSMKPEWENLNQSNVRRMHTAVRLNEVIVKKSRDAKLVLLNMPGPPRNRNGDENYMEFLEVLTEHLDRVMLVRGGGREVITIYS
SKKanGAS inh – S. pyogenes SKKanGAS growth inhibitors in kanamycin, primary screen, streptokinase expression inhibitor project, SKKanGAS strain, BacTiter-Glo luminescence; 6 h; inhibition, % at 7.5 µM; 300,000 compounds, 1.3% hits;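 active means mean replicate score, as percent of positive control median, at least 50; inconclusive means mean below 50 but one replicate at or above 50; inactive means mean and every replicate below 50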;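 further: strain carries kanamycin resistance gene driven by streptokinase promoter and grows in 40 µg/ml kanamycin; loss of luminescence reflects streptokinase promoter inhibition or plain growth inhibition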
Rad51 HR inh – human RAD51 strand exchange inhibitors, primary screen, biochemical, fluorescence | DNA repair protein RAD51 homolog 1 (Homo sapiens), Q06609 | hRad51 DNA strand exchange, fluorescence dequenching | inhibition, % at 10 µM | 200,000 compounds, 0.085% hits | AID 1385, 2008;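 active means inhibition above 40% at the single screening dose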
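Assay system: Human Rad51 nucleoprotein filaments preassembled on unlabelled ssDNA | Reagent: Donor/quencher-labelled 47-bp dsDNA substrate | Doses: One concentration, 10 µM final | Times: 37 °C 15-min filament assembly, 30-min compound preincubation, 15-min exchange | Technique: Fluorescein emission 520 nm, excitation 485 nm | Benchmarks: Plate control and blank wells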
Ins promoter up – insulin promoter activators in MIN6 cells, imaging, high-content screening, mouse beta cells. MIN6 insulin promoter-GFP reporter; hits give high values. z-score at 5 µM. 190,000 compounds, 0.3% hits. AID 1625, 2009;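 active means z-score above 3 at 5 µM with at least 500 cells counted in the well; inconclusive means wells under 500 cells, flagged as cytotoxic or low count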
WT yeast gro inh – growth inhibition of WT strain, primary screen, mitochondrial fusion inhibitor project, WT and mutant strains, chemical genetic; mitochondrial fusion phenotypic screen; 190,000 compounds, 2.1% hits; inhibition, % at 10 µM; in the data active means inhibition above about 58%; tested in S. cerevisiae
Autophagy mod – autophagy modulators in MEF cells, primary screen, imaging, high-content, MEF GFP-LC3; 190,000 compounds, 0.98% hits; calls only at 10 µM (by protocol); AID 463193, 2010; MEF GFP-LC3 puncta imaging; test concentration mostly 10 µM;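 active means percentage of spot-positive cells more than 3 SD above its plate mean, without a fluorescence outlier flag or 80% toxicity; inconclusive means no clear call, values can overlap the other calls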
A number is an active result; n = inactive; u = inconclusive; x = not tested or not shown; + = active, no number.

SMILES | Cl transport mod | SKKanGAS inh | Rad51 HR inh | Ins promoter up | WT yeast gro inh | Autophagy mod
CS(=O)(=O)c1ccc2nc(NC(=O)c3ccc(=O)[nH]c3)sc2c1 | n | n | x | n | x | x
O=C(Nc1ccc(Cl)cc1)/C(=C/c1cccc(O)c1)c1nc2ccccc2s1 | n | n | n | n | n | +
Nc1ncc(Br)cc1S(=O)(=O)Nc1cc(C(F)(F)F)cc(C(F)(F)F)c1 | x | 64 | x | x | x | x
CSc1ccc(Cl)c(C(=O)NCCOc2cc(C(C)C)ccc2C)c1 | n | n | n | n | 67 | n
O=C(O)CCS(=O)(=O)c1cccc2cccnc12 | x | n | n | n | n | n
CC(C)c1ccc(-c2nc(N3CCCC3)nc3n[nH]c(N)c23)cc1 | n | 53 | n | n | n | n
c1ccc(-c2nc(N3CCCCCC3)c3ccccc3n2)nc1 | n | 109 | n | n | n | n
CC(C)=CCc1cc([C@@H]2COc3c(ccc4c3C=CC(C)(C)O4)C2)c(O)cc1O | x | 105 | n | x | x | x
COc1c2ccccc2c(OC)c2ccccc12 | n | n | n | n | n | +
CCOc1ccccc1NC(=O)c1ccc2nc[nH]c2c1 | x | n | x | x | x | x
CSc1ccc(N/N=C(/C#N)S(=O)(=O)C(C)(C)C)cc1 | -4.6 | n | n | n | n | n
CCOC(=O)N1CCC(NS(=O)(=O)c2ccc(NC(C)=O)c(Cl)c2)CC1 | x | n | n | n | x | x
O=C(N/N=C/c1ccccc1)c1n[nH]c2c1CCCC2 | n | n | n | n | n | n
CC(C)CNC(=O)Cn1c(=O)c2c(ncn2CC(C)C)n(Cc2ccccc2)c1=O | n | n | n | n | n | +
COc1ccc(C(=O)CC(=O)C(=O)NCCc2cccc(C)c2)cc1 | 8.3 | n | n | n | n | n
CCOc1ccc(NC(=O)CSc2ccc(-c3cccnc3)nn2)cc1 | x | n | x | x | x | x
COc1ccc(CSCCNC(=S)Nc2ccccc2)cc1Cl | n | 62.7 | n | n | 77.0 | n
CCOC(=O)C1CCCN(C(=O)CN2C(=O)/C(=C/c3ccc(OC)cc3)Oc3ccccc32)C1 (centres undefined) | n | n | n | n | 59.4 | n
COc1ccc(-c2nnc3n(CCc4ccccc4)c(=O)c4ccccc4n23)c(OC)c1 | n | n | n | n | 98 | n
O=C(Nc1nc(-c2cccc([N+](=O)[O-])c2)cs1)C(c1ccccc1)c1ccccc1 | n | n | n | n | n | n
O=C(CNc1ccccc1OC(F)F)N1CCc2ccccc21 | n | n | n | n | n | n
Cc1ccc(CNC(=O)C2CCC(=O)N(Cc3ccccc3F)C2)s1 (centres undefined) | x | n | x | x | x | x
Cc1ccc(C(=O)Nc2cccc(C(F)(F)F)c2)cc1NC(=O)c1csc(-c2ccncc2)n1 | n | n | n | n | x | x
O=[N+]([O-])c1cc(S(=O)(=O)C(F)(F)F)ccc1Sc1nc2ccccc2s1 | n | 89 | n | n | n | n
Cc1ccccc1-n1c(SCC(=O)NC(N)=O)nc2sc(-c3ccccc3)cc2c1=O | n | 86 | n | n | n | n
SMILES | Cl transport mod | SKKanGAS inh | Rad51 HR inh | Ins promoter up | WT yeast gro inh | Autophagy mod
CCCN1CCN(C(=O)c2oc3ccccc3c2NC(=O)C2CC2)CC1 | x | n | x | x | x | x
COc1cccc(/C=N/NC(=O)c2nnn(-c3nonc3N)c2C(C)C)c1OCc1ccc(F)cc1 | x | 60.3 | x | x | x | x
CCN(Cc1ccccc1)S(=O)(=O)c1ccc(C(=O)N(CCCN(C)C)c2nc3c(C)c(C)ccc3s2)cc1 | x | n | x | x | x | x
O=C(CN1C(=O)c2ccccc2S1(=O)=O)Nc1ccc(S(=O)(=O)N2CCCC2)cc1 | n | n | n | n | n | n
COc1ccccc1-n1c(C)cc(/C=C2/C(=N)N3C(=NC2=O)SN=C3S(C)(=O)=O)c1C | n | n | n | n | n | n
CN(C(=O)CSc1nc2[nH]ncc2c(=O)[nH]1)c1ccccc1 | x | n | x | x | x | x
COc1cccc2c1C(=O)c1c(O)c3c(c(O)c1C2=O)C[C@@](O)(C(=O)CO)C[C@@H]3O[C@H]1C[C@H](N)[C@@H](O)[C@H](C)O1 | x | 108 | 74 | x | x | x
CCN1CCN(Cc2ccc(NC(=O)c3ccc(C)c(NC(=O)c4ccc5n[nH]nc5c4)c3)cc2C(F)(F)F)CC1 | n | n | n | n | x | x
CCn1c(CNC(=O)c2cccnc2)cc2ccccc21 | x | n | x | x | x | x
CC(NCC(O)COC1CCC(C(C)(C)C)CC1)c1ccccc1 (centres undefined) | n | n | n | n | 71.5 | +
CCCOC(=O)c1cccc(Nc2nc(-c3cccnc3)nc3ccccc23)c1 | n | n | n | x | n | n
Cc1nn(-c2ccccc2)c(C)c1-c1nnc(-c2c(C)nn(-c3ccccc3)c2C)o1 | n | 57 | n | n | x | x
Cc1c(NC=C(C#N)C#N)c(=O)n(-c2ccccc2)n1C | n | n | n | x | n | n
COc1ccc(C(=O)NNC2=Nc3cccc4cccc2c34)cc1 | n | n | n | n | n | +
C=CCN(CC=C)C(=S)NC(=O)c1ccc(OC)c(Br)c1 | 56.2 | n | n | x | n | n
S=C(NCCc1ccccc1)N1CCc2ccccc2C1 | n | n | n | n | 71.3 | n
CCOC(=O)c1ccc(Oc2cn[nH]c2-c2ccc(OCC(=O)NN)cc2O)cc1 | x | 99 | x | x | x | x
CCN1/C(=C/c2cc[n+](CCCS(=O)(=O)[O-])c3ccccc23)Sc2ccccc21 | n | n | n | 6.1 | n | n
Fc1ccc(-c2nc(-c3cccs3)[nH]c2-c2ccc(F)cc2)cc1 | n | n | n | n | 78 | n
Cc1ccc(C2CN(C)C3(C(=O)Nc4ccccc43)C23COc2ccccc2C3=O)cc1 (centres undefined) | n | n | x | n | 73 | n
COC(=O)c1sc(=S)n(Cc2ccccc2)c1C | n | n | n | n | x | x
O=C(CSc1nc(=O)n2ccccc2n1)NC1CCCCC1 | x | n | x | x | x | x
N#CC1=C(N)NC(SCc2ccc(Br)cc2)=C(C#N)C12CCCCC2 | n | n | x | x | 66.6 | n
CCN(CC)c1ccc(/C=C/c2nc3ccccc3s2)cc1 | x | u | n | x | n | +
Cc1ccc(C)c(NC(=S)Nc2ccc(S(=O)(=O)Nc3ncccn3)cc2)c1 | n | n | n | x | n | +
SMILES | Cl transport mod | SKKanGAS inh | Rad51 HR inh | Ins promoter up | WT yeast gro inh | Autophagy mod
COc1ccc(OC)c(CCNC(=O)CN2C(=O)CCSc3ccccc32)c1 | x | n | x | x | x | x
CS(=O)(=O)N1CCN(C(=O)c2ccc(Cl)s2)CC1 | n | n | 43.1 | n | n | n
Cc1ccc(C)c2[nH]c(=O)c(CN(CC3CCCO3)S(=O)(=O)c3ccc4c(c3)OCCO4)cc12 (centres undefined) | x | n | n | n | n | +
Cc1nc(SCc2cccnc2)[nH]c(=O)c1C | x | n | x | x | x | x
O=C1CSC(=S)N1N1C(=O)c2cccc([N+](=O)[O-])c2C1=O | n | n | n | x | n | n
COCCN(C(=O)c1ccc(OC2CCN(S(=O)(=O)N(C)C)CC2)cc1)C(C)C | x | n | x | x | x | x
